Data set [1] addresses T1, Toll-like receptor 7 (Homo sapiens) (UniProt Q9NYK1).
T1 sequence (whole entry): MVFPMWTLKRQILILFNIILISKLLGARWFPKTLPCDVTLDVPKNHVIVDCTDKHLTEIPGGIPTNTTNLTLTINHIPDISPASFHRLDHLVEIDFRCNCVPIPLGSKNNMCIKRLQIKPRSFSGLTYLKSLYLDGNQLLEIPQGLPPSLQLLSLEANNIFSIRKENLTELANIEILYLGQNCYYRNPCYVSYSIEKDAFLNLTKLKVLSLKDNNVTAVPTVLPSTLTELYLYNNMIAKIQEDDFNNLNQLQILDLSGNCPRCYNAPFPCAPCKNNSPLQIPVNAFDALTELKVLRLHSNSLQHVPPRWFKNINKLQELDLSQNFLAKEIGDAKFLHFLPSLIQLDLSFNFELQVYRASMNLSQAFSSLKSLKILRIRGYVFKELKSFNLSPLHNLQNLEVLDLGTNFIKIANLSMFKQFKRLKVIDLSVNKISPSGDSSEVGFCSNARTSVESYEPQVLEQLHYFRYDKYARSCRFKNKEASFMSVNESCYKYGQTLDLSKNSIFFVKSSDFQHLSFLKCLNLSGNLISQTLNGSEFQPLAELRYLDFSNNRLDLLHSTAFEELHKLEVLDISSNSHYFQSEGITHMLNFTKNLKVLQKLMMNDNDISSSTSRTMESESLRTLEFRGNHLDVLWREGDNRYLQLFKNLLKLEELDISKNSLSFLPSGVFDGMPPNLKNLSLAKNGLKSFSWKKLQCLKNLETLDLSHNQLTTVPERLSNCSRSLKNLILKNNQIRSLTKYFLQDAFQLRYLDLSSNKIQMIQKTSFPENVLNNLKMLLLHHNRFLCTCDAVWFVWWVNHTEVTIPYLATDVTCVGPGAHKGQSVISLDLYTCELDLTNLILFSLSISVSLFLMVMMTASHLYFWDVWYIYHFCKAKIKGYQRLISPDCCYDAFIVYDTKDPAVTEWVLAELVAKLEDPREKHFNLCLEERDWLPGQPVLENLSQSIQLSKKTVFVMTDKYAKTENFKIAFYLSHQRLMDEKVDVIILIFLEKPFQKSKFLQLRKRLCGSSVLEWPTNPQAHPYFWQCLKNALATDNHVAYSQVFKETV
Nature of the data set: Inhibition of human TLR7 expressed in HEK293 cells assessed as reduction in R848-induced NFkappaB production incubated for 16 hrs by quanti-blue SEAP assay. Format: cell-based. In a few lines:
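HEK 293-Blue cells stably expressing hTLR7 or hTLR8 with an inducible SEAP reporter were incubated 16 h with compound under 1 µg/mL R848 stimulation. SEAP was read at 620 nm. Data were normalized to the R848 control, and IC50 was taken from concentration-response curves. […] Mean ± s.d., n = 3 independent experiments.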

For a further data set, the system named is HEK293. Description: Cytotoxicity against human HEK293 cells transfected with human TLR8 assessed as reduction in cell viability up to 5 uM incubated for 16 hrs by WST-1 assay. Format: cell-based. As to conditions: hek293, 16 h. On the technique in general: Formazan colour is commonly taken as a measure of viable cells.
The subject of data set [2] is THP-1. Description: Cytotoxicity against human THP1 cells transfected with human TLR7/8 assessed as reduction in cell viability at 100 uM incubated for 16 hrs by WST-1 assay. The format is cell-based. The following applies: thp-1, 16 h.
The test system of data set [3] is THP-1. Nature of the data set: Inhibition of IFN mediated immune response in human THP1 cells assessed as inhibition of 3p-hpRNA-induced RIG1 signalling pathway at 20 uM incubated for 16 hrs by luciferase assay. Format: functional, cell-based. In a few lines:
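THP1-Dual monocytes carrying Lucia luciferase and SEAP reporters were stimulated with 3p-hpRNA (RIG-I agonist) or Y-form dsDNA G3-YSD (cGAS agonist), with or without compound. Secreted Lucia luciferase luminescence was measured as the type I IFN read-out. Mean ± s.d., n = 3 independent experiments.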

Calls of active or inactive are those of the source. The rule behind the calls is not given here.

Consider `O=C(Nc1ccc(Oc2cc(C(F)(F)F)cc(C(F)(F)F)c2)cc1)c1c(F)cccc1Cl`, for which the inhibition entry in data set [1] was “Dose-dependent effect”. Besides, the Activity entry with HEK293 is listed as “Non-Toxic”.

For the compound `O=[N+]([O-])c1c(I)cccc1Oc1ccc(-c2nnco2)cc1`, the Activity result in the data set on THP-1 [2] is given as “Toxic”. The inhibition entry with THP-1 [3] was “Active”.

(Values after ChEMBL document CHEMBL4354819, “Discovery of Novel Small Molecule Dual Inhibitors Targeting Toll-Like Receptors 7 and 8” (J Med Chem, 2019).)
